Measurements: ChEMBL document CHEMBL1145212, “Fluorinated diaryl sulfides as serotonin transporter ligands: synthesis, structure-activity relationship study, and in vivo evaluation of fluorine-18-labeled compounds as PET imaging agents” (J Med Chem, 2005)

Legend:
Rattus norvegicus [1] = species on record: Rattus norvegicus; test: Regional uptake of [18F]-AFA in hypothalamus of rat pretreated with compound 7f; n=3; assay type: functional, organism-based; details: tested as the 18F-labelled form
Rattus norvegicus [2] = species on record: Rattus norvegicus; test: Regional uptake of [18F]-AFA in blood of rat pretreated with compound citalopram; n=3; assay type: functional, organism-based; details: tested as the 18F-labelled form
In short: (§1)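 Male Sprague-Dawley rats, three per group, received blocker (2 mg/kg iv in saline) or saline only (controls) 10–15 min before about 20 µCi of tail-vein F-18 radioligand. Killed 60 min after tracer. Blood and brain regions weighed and gamma-counted. %ID/g was decay- and tail-corrected; mean ± SD.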

Rattus norvegicus [3] = species on record: Rattus norvegicus; test: Regional uptake of [18F]AFA in blood of rat pretreated with compound nisoxetine; n=3; assay type: functional, organism-based; details: tested as the 18F-labelled form; in short: as §1
Rattus norvegicus [4] = species on record: Rattus norvegicus; test: Regional uptake of [18F]AFA in frontal cortex of rat pretreated with compound 7f; n=3; assay type: functional, organism-based; details: tested as the 18F-labelled form
Rattus norvegicus [5] = species on record: Rattus norvegicus; test: Regional uptake of [18F]-AFA in striatum of rat pretreated with compound GBR-12935; n=3; assay type: functional, organism-based; details: tested as the 18F-labelled form; in short: as §1
Rattus norvegicus [6] = species on record: Rattus norvegicus; test: Regional uptake of [18F]AFA in thalamus of rat pretreated with compound GBR-12935; n=3; assay type: functional, organism-based; details: tested as the 18F-labelled form; in short: as §1
Rattus norvegicus [7] = species on record: Rattus norvegicus; test: Regional uptake of [18F]AFA in striatum of rat pretreated with compound citalopram; n=3; assay type: functional, organism-based; details: tested as the 18F-labelled form; in short: as §1
Rattus norvegicus [8] = species on record: Rattus norvegicus; test: Regional uptake of [18F]AFA in striatum of rat pretreated with compound nisoxetine; n=3; assay type: functional, organism-based; details: tested as the 18F-labelled form; in short: as §1
Rattus norvegicus [9] = species on record: Rattus norvegicus; test: Regional uptake of [18F]AFA in thalamus of rat pretreated with compound citalopram; n=3; assay type: functional, organism-based; details: tested as the 18F-labelled form; in short: as §1
Rattus norvegicus [10] = species on record: Rattus norvegicus; test: Regional uptake of [18F]AFA in thalamus of rat pretreated with compound nisoxetine; n=3; assay type: functional, organism-based; details: tested as the 18F-labelled form; in short: as §1
Rattus norvegicus [11] = species on record: Rattus norvegicus; test: Regional uptake of [18F]AFA in hippocampus of rat pretreated with compound GBR-12935; n=3; assay type: functional, organism-based; details: tested as the 18F-labelled form; in short: as §1
Rattus norvegicus [12] = species on record: Rattus norvegicus; test: Regional uptake of [18F]AFA in cerebellum of rat pretreated with compound citalopram; n=3; assay type: functional, organism-based; details: tested as the 18F-labelled form; in short: as §1
Rattus norvegicus [13] = species on record: Rattus norvegicus; test: Regional uptake of [18F]AFA in cerebellum of rat pretreated with compound nisoxetine; n=3; assay type: functional, organism-based; details: tested as the 18F-labelled form; in short: as §1
Rattus norvegicus [14] = species on record: Rattus norvegicus; test: Regional uptake of [18F]AFA in hypothalamus of rat pretreated with compound GBR-12935; n=3; assay type: functional, organism-based; details: tested as the 18F-labelled form; in short: as §1
Rattus norvegicus [15] = species on record: Rattus norvegicus; test: Regional uptake of [18F]AFA in hippocampus of rat pretreated with compound citalopram; n=3; assay type: functional, organism-based; details: tested as the 18F-labelled form; in short: as §1
Rattus norvegicus [16] = species on record: Rattus norvegicus; test: Regional uptake of [18F]AFA in hippocampus of rat pretreated with compound nisoxetine; n=3; assay type: functional, organism-based; details: tested as the 18F-labelled form; in short: as §1
Rattus norvegicus [17] = species on record: Rattus norvegicus; test: Regional uptake of [18F]AFA in frontal cortex of rat pretreated with compound GBR-12935; n=3; assay type: functional, organism-based; details: tested as the 18F-labelled form; in short: as §1
Rattus norvegicus [18] = species on record: Rattus norvegicus; test: Regional uptake of [18F]-AFA in hypothalamus of rat pretreated with compound nisoxetine; n=3; assay type: functional, organism-based; details: tested as the 18F-labelled form; in short: as §1
Rattus norvegicus [19] = species on record: Rattus norvegicus; test: Regional uptake of [18F]AFA in frontal cortex of rat pretreated with compound citalopram; n=3; assay type: functional, organism-based; details: tested as the 18F-labelled form; in short: as §1
Rattus norvegicus [20] = species on record: Rattus norvegicus; test: Regional uptake of [18F]AFA in frontal cortex of rat pretreated with compound nisoxetine; n=3; assay type: functional, organism-based; details: tested as the 18F-labelled form; in short: as §1
[21] = biological target: Sodium-dependent serotonin transporter (Homo sapiens, UniProt P31645); test: In vitro displacement of [3H]paroxetine from human serotonin transporter expressed in HEK293 cells; assay type: cell-based
Chain of Sodium-dependent serotonin transporter (P31645 whole entry): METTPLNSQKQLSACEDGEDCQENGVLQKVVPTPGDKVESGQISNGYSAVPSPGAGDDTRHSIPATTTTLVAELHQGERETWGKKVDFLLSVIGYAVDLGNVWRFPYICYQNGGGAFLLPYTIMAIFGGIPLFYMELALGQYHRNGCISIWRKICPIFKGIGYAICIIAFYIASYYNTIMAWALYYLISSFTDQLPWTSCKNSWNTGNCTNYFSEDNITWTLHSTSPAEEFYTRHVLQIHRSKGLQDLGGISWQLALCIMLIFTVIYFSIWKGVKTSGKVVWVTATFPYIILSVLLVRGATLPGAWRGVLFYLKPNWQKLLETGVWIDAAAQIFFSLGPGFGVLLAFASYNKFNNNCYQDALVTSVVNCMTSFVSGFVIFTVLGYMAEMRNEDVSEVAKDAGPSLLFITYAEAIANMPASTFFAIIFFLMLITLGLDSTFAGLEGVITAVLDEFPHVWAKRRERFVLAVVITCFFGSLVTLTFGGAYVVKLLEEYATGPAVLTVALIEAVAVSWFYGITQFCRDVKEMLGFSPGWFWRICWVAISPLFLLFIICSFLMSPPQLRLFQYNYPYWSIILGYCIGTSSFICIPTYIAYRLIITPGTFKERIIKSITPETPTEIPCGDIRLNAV

Rattus norvegicus [22] = species on record: Rattus norvegicus; test: Regional uptake of [18F]AFA in cerebellum of rat pretreated with compound GBR-12935; n=3; assay type: functional, organism-based; details: tested as the 18F-labelled form; in short: as §1
Rattus norvegicus [23] = species on record: Rattus norvegicus; test: Regional uptake of [18F]AFA in hypothalamus of rat pretreated with compound citalopram; n=3; assay type: functional, organism-based; details: tested as the 18F-labelled form; in short: as §1
Rattus norvegicus [24] = species on record: Rattus norvegicus; test: Regional uptake of [18F]AFP in thalamus of rat pretreated with compound 7f; n=3; details: tested as the 18F-labelled form
Rattus norvegicus [25] = species on record: Rattus norvegicus; test: Regional uptake of [18F]-AFP in striatum of rat pretreated with compound 7f; n=3; details: tested as the 18F-labelled form

CN(C)Cc1ccccc1Sc1ccc(CCCF)cc1N
Uptake (Rattus norvegicus [1]): 0.1 %ID/g | Uptake (Rattus norvegicus [2]): 0.09 %ID/g | Uptake (Rattus norvegicus [3]): 0.08 %ID/g | Uptake (Rattus norvegicus [4]): 0.08 %ID/g | Uptake (Rattus norvegicus [5]): 0.17 %ID/g | Uptake (Rattus norvegicus [6]): 0.18 %ID/g | Uptake (Rattus norvegicus [7]): 0.12 %ID/g | Uptake (Rattus norvegicus [8]): 0.13 %ID/g | Uptake (Rattus norvegicus [9]): 0.15 %ID/g | Uptake (Rattus norvegicus [10]): 0.15 %ID/g | Uptake (Rattus norvegicus [11]): 0.16 %ID/g | Uptake (Rattus norvegicus [12]): 0.08 %ID/g | Uptake (Rattus norvegicus [13]): 0.08 %ID/g | Uptake (Rattus norvegicus [14]): 0.17 %ID/g | Uptake (Rattus norvegicus [15]): 0.11 %ID/g | Uptake (Rattus norvegicus [16]): 0.16 %ID/g | Uptake (Rattus norvegicus [17]): 0.15 %ID/g | Uptake (Rattus norvegicus [18]): 0.15 %ID/g | Uptake (Rattus norvegicus [19]): 0.16 %ID/g | Uptake (Rattus norvegicus [20]): 0.13 %ID/g | Ki [21]: 3.58 nM | Uptake (Rattus norvegicus [22]): 0.09 %ID/g | Uptake (Rattus norvegicus [23]): 0.13 %ID/g | Uptake (Rattus norvegicus [24]): 0.1 %ID/g | Uptake (Rattus norvegicus [25]): 0.08 %ID/g
